{"source": "ChEMBL document CHEMBL3616436", "about": "“Synthesis, cytotoxicity and antimicrobial activity of thiourea derivatives incorporating 3-(trifluoromethyl)phenyl moiety” (Eur J Med Chem, 2015)", "key": {"[1]": {"system": "Human immunodeficiency virus 1", "assay": "Antiviral activity against HIV1 3B infected in human MT4 cells assessed as protection against virus-induced cytopathogenicity by MTT assay", "assay_type": "functional, organism-based", "details": "Human immunodeficiency virus 1, 3B"}, "Pseudomonas aeruginosa [2]": {"system": "Pseudomonas aeruginosa", "assay": "Antimicrobial activity against Pseudomonas aeruginosa ATCC 15442 after 18 hrs by twofold serial microdilution method", "assay_type": "functional, organism-based"}, "[3]": {"assay": "Cytotoxicity against African green monkey Vero 76 cells assessed as cell viability after 48 to 96 hrs by crystal violet staining", "assay_type": "cell-based", "details": "chlorocebus sabaeus"}, "Escherichia coli [4]": {"system": "Escherichia coli", "assay": "Antimicrobial activity against Escherichia coli NCTC 8196 after 18 hrs by twofold serial microdilution method", "assay_type": "functional, organism-based"}, "Candida parapsilosis": {"system": "Candida parapsilosis", "assay": "Antimicrobial activity against Candida parapsilosis ATCC 22019 after 24 hrs by twofold serial microdilution method", "assay_type": "functional, organism-based"}, "CCRF-SB": {"system": "CCRF-SB", "assay": "Cytotoxicity against human CCRF-SB cells after 96 hrs by MTT assay", "assay_type": "functional", "outline": "(§1)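 Leukaemia/lymphoma lines seeded at 1×10^5 cells/ml in RPMI-1640 with 10% FCS and penicillin/streptomycin; incubated with serial dilutions at 37°C, 5% CO2; viability by MTT after 96 h; value is concentration reducing proliferation by 50%, with untreated controls undergoing at least three rounds of multiplication.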"}, "[5]": {"assay": "Cytotoxicity against human MT4 cells", "assay_type": "cell-based"}, "Vaccinia virus": {"system": "Vaccinia virus", "assay": "Antiviral activity against Human Vaccinia virus ATCC VR-1549 infected in African green monkey Vero 76 cells assessed as reduction of virus-plaque formation after 3 days by crystal violet staining", "assay_type": "functional, organism-based", "details": "Orthopoxvirus vaccinia, ATCC VR-1549, Vero, 72 h"}, "[6]": {"system": "Vesicular stomatitis virus", "assay": "Antiviral activity against Vesicular stomatitis virus ATCC VR 1540 infected in African green monkey Vero 76 cells assessed as reduction of virus-plaque formation after 2 days by crystal violet staining", "assay_type": "functional, organism-based", "details": "ATCC VR 1540, Vero, 48 h"}, "Coxsackievirus B5": {"system": "Coxsackievirus B5", "assay": "Antiviral activity against Human coxsackievirus B5 ATCC VR-29 infected in African green monkey Vero 76 cells assessed as reduction of virus-plaque formation after 3 days by crystal violet staining", "assay_type": "functional, organism-based", "details": "Enterovirus B, ATCC VR-29, Vero, 72 h", "outline": "(§2)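 Plaque reduction: Vero-76 at 2x10^5 cells/well grown to confluent monolayers, infected 2 h at 50–100 PFU/well; after removing unadsorbed virus, overlay of D-MEM, 1% inactivated FBS, 0.75% methylcellulose with or without serial compound dilutions; 3 days at 37°C, fixed and stained with crystal violet in 50% ethanol, plaques counted; EC50 by linear regression.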"}, "Candida albicans [7]": {"system": "Candida albicans", "assay": "Antimicrobial activity against Candida albicans ATCC 90028 after 24 hrs by twofold serial microdilution method", "assay_type": "functional, organism-based"}, "Pseudomonas aeruginosa [8]": {"system": "Pseudomonas aeruginosa", "assay": "Antimicrobial activity against Pseudomonas aeruginosa ATCC 27863 after 18 hrs by twofold serial microdilution method", "assay_type": "functional, organism-based"}, "[9]": {"system": "Mammalian orthoreovirus 1", "assay": "Antiviral activity against Reovirus type-1 ATCC VR-214 infected in BHK cells assessed as protection against virus-induced cytopathogenicity after 3 to 4 days by MTT assay", "assay_type": "functional, cell-based", "details": "Mammalian orthoreovirus 1, ATCC VR-214, BHK", "outline": "(§3)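 Cells seeded in 96-well plates (BHK 5x10^4, MDBK 3x10^4 cells/well), grown overnight to confluence, infected at m.o.i. 0.01 (BHK for Reo-1, MDBK for BVDV); serial compound dilutions in maintenance medium with 0.5% inactivated FBS added after 1 h; viability by MTT after 3–4 days at 37°C; EC50 for 50% protection by linear regression.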"}, "Escherichia coli [10]": {"system": "Escherichia coli", "assay": "Antimicrobial activity against Escherichia coli ATCC 25922 after 18 hrs by twofold serial microdilution method", "assay_type": "functional, organism-based"}, "CCRF-CEM": {"system": "CCRF-CEM", "assay": "Cytotoxicity against human CCRF-CEM cells after 96 hrs by MTT assay", "assay_type": "functional", "outline": "as §1"}, "Pseudomonas aeruginosa [11]": {"system": "Pseudomonas aeruginosa", "assay": "Antimicrobial activity against Pseudomonas aeruginosa NCTC 6749 after 18 hrs by twofold serial microdilution method", "assay_type": "functional, organism-based"}, "Poliovirus 1": {"system": "Poliovirus 1", "assay": "Antiviral activity against Poliovirus type 1 ATCC VR-1562 infected in African green monkey Vero 76 cells assessed as reduction of virus-plaque formation after 2 days by crystal violet staining", "assay_type": "functional, organism-based", "details": "Enterovirus C, ATCC VR-1562, Vero, 48 h"}, "[12]": {"system": "Bordetella bronchiseptica", "assay": "Antimicrobial activity against Bordetella bronchiseptica ATCC 4617 after 18 hrs by twofold serial microdilution method", "assay_type": "functional, organism-based"}, "[13]": {"assay": "Antiviral activity against Bovine viral diarrhea virus 1-NADL ATCC VR-534 infected in MDBK cells assessed as protection against virus-induced cytopathogenicity after 3 to 4 days by MTT assay", "assay_type": "functional, cell-based", "details": "Bovine viral diarrhea virus isolates and strains, ATCC VR-534, MDBK", "outline": "as §3"}, "WIL2-NS": {"system": "WIL2-NS", "assay": "Cytotoxicity against human WIL2-NS cells after 96 hrs by MTT assay", "assay_type": "functional", "outline": "as §1"}, "Human alphaherpesvirus 1": {"system": "Human alphaherpesvirus 1", "assay": "Antiviral activity against Human herpesvirus 1 KOS ATCC VR-1493 infected in African green monkey Vero 76 cells assessed as reduction of virus-plaque formation after 3 days by crystal violet staining", "assay_type": "functional, organism-based", "details": "Human alphaherpesvirus 1, KOS ATCC VR1493, Vero, 72 h", "outline": "as §2"}, "Escherichia coli [14]": {"system": "Escherichia coli", "assay": "Antimicrobial activity against Escherichia coli ATCC 10538 after 18 hrs by twofold serial microdilution method", "assay_type": "functional, organism-based"}, "Candida albicans [15]": {"system": "Candida albicans", "assay": "Antimicrobial activity against Candida albicans ATCC 10231 after 24 hrs by twofold serial microdilution method", "assay_type": "functional, organism-based"}, "Yellow fever virus": {"system": "Yellow fever virus", "assay": "Antiviral activity against Yellow fever virus 17D infected in BHK cells assessed as protection against virus-induced cytopathogenicity after 3 to 4 days by MTT assay", "assay_type": "functional, cell-based"}, "[16]": {"assay": "Cytotoxicity against bovine MDBK cells assessed as cell viability after 48 to 96 hrs by MTT assay", "assay_type": "cell-based, Bos taurus", "details": "cattle"}, "[17]": {"assay": "Cytotoxicity against BHK cells assessed as cell viability after 48 to 96 hrs by MTT assay", "assay_type": "cell-based, Mesocricetus auratus", "details": "hamster"}}, "note": "Calls of active or inactive are those of the source. The calls are words filed in the database; no cut-off is given here."}
{"compound": "FC(F)(F)c1cccc(NC(=S)Nc2ccc(I)cc2)c1", "values": [{"measurement": "EC50", "setting": "[1]", "value": "> 10.5", "unit": "µM"}, {"measurement": "Activity", "setting": "Pseudomonas aeruginosa [2]", "value": "inactive"}, {"measurement": "CC50", "setting": "[3]", "value": 9.5, "unit": "µM"}, {"measurement": "Activity", "setting": "Escherichia coli [4]", "value": "inactive"}, {"measurement": "Activity", "setting": "Candida parapsilosis", "value": "inactive"}, {"measurement": "CC50", "setting": "CCRF-SB", "value": 9.1, "unit": "µM"}, {"measurement": "CC50", "setting": "[5]", "value": 10, "unit": "µM"}, {"measurement": "EC50", "setting": "Vaccinia virus", "value": "> 9.5", "unit": "µM"}, {"measurement": "EC50", "setting": "[6]", "value": "> 9.5", "unit": "µM"}, {"measurement": "EC50", "setting": "Coxsackievirus B5", "value": "> 9.5", "unit": "µM"}, {"measurement": "Activity", "setting": "Candida albicans [7]", "value": "inactive"}, {"measurement": "Activity", "setting": "Pseudomonas aeruginosa [8]", "value": "inactive"}, {"measurement": "EC50", "setting": "[9]", "value": "> 9.4", "unit": "µM"}, {"measurement": "Activity", "setting": "Escherichia coli [10]", "value": "inactive"}, {"measurement": "CC50", "setting": "CCRF-CEM", "value": 8, "unit": "µM"}, {"measurement": "Activity", "setting": "Pseudomonas aeruginosa [11]", "value": "inactive"}, {"measurement": "EC50", "setting": "Poliovirus 1", "value": "> 9.5", "unit": "µM"}, {"measurement": "Activity", "setting": "[12]", "value": "inactive"}, {"measurement": "EC50", "setting": "[13]", "value": "> 9.5", "unit": "µM"}, {"measurement": "CC50", "setting": "WIL2-NS", "value": 8, "unit": "µM"}, {"measurement": "EC50", "setting": "Human alphaherpesvirus 1", "value": "> 9.5", "unit": "µM"}, {"measurement": "Activity", "setting": "Escherichia coli [14]", "value": "inactive"}, {"measurement": "Activity", "setting": "Candida albicans [15]", "value": "inactive"}, {"measurement": "EC50", "setting": "Yellow fever virus", "value": "> 9.4", "unit": "µM"}, {"measurement": "CC50", "setting": "[16]", "value": 9.5, "unit": "µM"}, {"measurement": "CC50", "setting": "[17]", "value": 9.4, "unit": "µM"}]}
